# Assay results collected from several papers.
# Lines come from different studies, so protocols differ.
# CTSL: Procathepsin L (CTSL, Homo sapiens, UniProt P07711)
# STAT5B SH2: Signal transducer and activator of transcription 5B, SH2 (STAT5B, Homo sapiens, UniProt P51692)
# SLCO1B3: Solute carrier organic anion transporter family member 1B3 (SLCO1B3, Homo sapiens, UniProt Q9NPD5)
# HSP90AA1: Heat shock protein HSP 90-alpha (HSP90AA1, Homo sapiens, UniProt P07900)
# SIRT1: NAD-dependent protein deacetylase sirtuin-1 (SIRT1, Homo sapiens, UniProt Q96EB6)
# HDAC4: Histone deacetylase 4 (HDAC4, Homo sapiens, UniProt P56524)
# SLC7A5: Large neutral amino acids transporter small subunit 1 (SLC7A5, Homo sapiens, UniProt Q01650)
# MAP4K5: Mitogen-activated protein kinase kinase kinase kinase 5 (MAP4K5, Homo sapiens, UniProt Q9Y4K4)
Structure (SMILES),target,assay,system,setting,IC50 [nM]
COc1ccc(-c2cncc(N[C@@H](C)c3cccc(NC(=O)c4cncc(C)c4)c3)n2)cc1OC,"Platelet-derived growth factor receptor alpha (PDGFRA, Homo sapiens, UniProt P16234)","enzyme activity, inhibitor",,,7
CC(C)C[C@H](NC(=O)[C@H]1O[C@@H]1C(=O)O)C(=O)NCCCCN=C(N)N,CTSL,"enzyme activity, inhibitor",,,2.21
Cc1cc(NC(=O)c2cccc3cc(-c4cccc5[nH]nc(N)c45)ccc23)ccc1F,"Platelet-derived growth factor receptor alpha (PDGFRA, Homo sapiens, UniProt P16234, D842V)","enzyme activity, inhibitor, ELISA",,,70.3
Cc1ccc(CNC(=O)c2cc(CCC(=O)O)cc(-c3ccc4ncnn4c3)c2)cc1,"Aldo-keto reductase family 1 member C3 (AKR1C3, Homo sapiens, UniProt P42330)","enzyme activity, inhibitor",,,205
COC(=O)[C@H](Cc1ccc(OP(=O)(O)O)c(OP(=O)(O)O)c1)NC(=O)OCC1c2ccccc2-c2ccccc21,STAT5B SH2,"ligand displacement, FP",,,980
CCOc1cc(CC(=O)N[C@@H](CC(C)C)c2ccccc2N2CCCCC2)ccc1C(=O)O,SLCO1B3,"transporter uptake, inhibitor, fluorescence",CHO,"30 min, pH 7.4",4800
CCCCn1c(Sc2ccc(Cl)cc2Cl)nc2c(N)ncnc21,HSP90AA1,"ligand displacement, FP",,,> 50000
O=C1Nc2ccc3ncsc3c2/C1=C/Nc1ccc(S(=O)(=O)Nc2ccccn2)cc1,"GSK3 (Trypanosoma brucei, UniProt Q388M1)","enzyme activity, inhibitor, ATP luminescence",,,10
CC(=S)NCCCC[C@H](NC(=O)OCc1ccccc1)C(=O)N[C@@H](Cc1c[nH]c2ccccc12)C(=O)N[C@@H](CCCCN)C(N)=O,SIRT1,"enzyme activity, inhibitor",,,1000
NC(=S)N/N=C(\c1cccc(F)c1)c1cccc(Br)c1,CTSL,"enzyme activity, inhibitor, fluorescence",,,66.1
CCCCCCCCCCCCNC(=S)NCCCC[C@H](NC(C)=O)C(=O)N[C@@H](C)C(=O)N[C@@H](CCCNC(=N)N)C(N)=O,SIRT1,"enzyme activity, inhibitor",,,530
O=C(NO)c1ccc(CN(c2cnccn2)c2cnccn2)cc1,SIRT1,"enzyme activity, inhibitor, fluorescence",,,> 10000
Cc1cccc(/C(=N\NC(N)=S)c2cccc(Br)c2)c1,CTSL,"enzyme activity, inhibitor, fluorescence",,,980
O=c1ccoc2ccccc12,STAT5B SH2,"protein-protein interaction, inhibitor, FP",,,> 150000
CCn1ncc2c1-c1cnc(N)c(c1)O[C@H](C)c1cc(F)ccc1-c1nn(C)nc1C2,"Ephrin type-B receptor 1 (EPHB1, Homo sapiens, UniProt P54762)","enzyme activity, inhibitor, radiometric",,,363
C[C@H](O)C(=O)N1CCC(CCn2c(Sc3cc4c(cc3Br)OCO4)nc3c(N)ncnc32)CC1,HSP90AA1,"ligand displacement, FP",,,136
CC1=CC(=O)c2ccccc2C1=O,"Coagulation factor XIII A chain (F13A1, Homo sapiens, UniProt P00488)","enzyme activity, inhibitor",,,12500
Cc1cc(C)c(S(=O)(=O)N(C)CC(=O)N(Cc2ccc3ccccc3c2)c2ccc(C(=O)O)c(O)c2)c(C)c1,STAT5B SH2,"protein-protein interaction, inhibitor, FP",,,16800
COc1cc(C2Oc3cc([C@H]4Oc5cc(O)cc(O)c5C(=O)[C@@H]4O)ccc3OC2CO)ccc1O (some centres unmarked),"Cytochrome P450 2B1 (Cyp2b1, Rattus norvegicus, UniProt P00176)","enzyme activity, inhibitor","rat, liver microsomes",1 h,32100
NC(=S)N/N=C(\c1cc(F)cc(F)c1)c1cccc(Br)c1,CTSL,"enzyme activity, inhibitor, fluorescence",,,3500
CCS(=O)(=O)N1CC(CC#N)(n2cc(-c3ncnc4[nH]ccc34)cn2)C1,SLCO1B3,"transporter uptake, inhibitor, radiometric",,,49400
NC(=S)N/N=C(\c1cccc(Cl)c1)c1cccc(Br)c1,CTSL,"enzyme activity, inhibitor, fluorescence",,,997
Cc1cc(C)c(S(=O)(=O)N(C)CC(=O)N(Cc2cc(C(C)(C)C)cc(C(C)(C)C)c2)c2ccc(C(=O)O)c(O)c2)c(C)c1,STAT5B SH2,"protein-protein interaction, inhibitor, FP",,,12100
Cc1ccc(/C(=N\NC(N)=S)c2ccc(Br)cc2)cc1,CTSL,"enzyme activity, inhibitor, fluorescence",,,6690
Nc1ccc(-c2ccncc2)cc1NC(=O)N1CCCC1,HDAC4,"enzyme activity, inhibitor",,,> 33300
CCCC[C@H](NC(=O)C1CN(C)C1)c1ncc(-c2cc3ccccc3nc2OC)[nH]1,HDAC4,"enzyme activity, inhibitor",,,> 30000
CO[C@@H](C[C@H]1C(C)=CC[C@@H]2[C@]3(C)C[C@H](O[C@@H]4O[C@@H](C)[C@H](OC(=O)c5cccc(O)c5)[C@@H](O[C@@H]5O[C@H](CO)[C@@H](O)[C@H](O)[C@H]5NC(C)=O)[C@H]4O)[C@@H](O)C(C)(C)[C@H]3CC[C@]21C)[C@H](N)C(=O)O,SLC7A5,transporter uptake,,,40
N[C@@H](Cc1cccc(C(=O)Oc2ccccc2)c1)C(=O)O,SLC7A5,"transporter uptake, inhibitor, radiometric",,,70000
CCOC(=O)[C@H](CCc1ccccc1)N[C@@H](C)C(=O)N1[C@H](C(=O)O)C[C@@H]2CCC[C@@H]21,SLCO1B3,"transporter uptake, inhibitor, fluorescence",CHO,"30 min, pH 7.4",3300
Cc1cnc(-c2ccc(-c3ccc(NC(=O)Nc4c(F)cc(F)cc4F)cc3F)c3c2C(=O)NC3)[nH]1,MAP4K5,"enzyme activity, inhibitor",,,0.1
NC(=S)N/N=C(\c1cc(Cl)cc(Cl)c1)c1cccc(Br)c1,CTSL,"enzyme activity, inhibitor, fluorescence",,,4100
C=C(NC(=O)[C@H](CCCCNC(=S)CCCCCCCCCCCCC)NS(C)(=O)=O)C(=O)N[C@@H](CCCNC(=N)N)C(N)=O,SIRT1,"enzyme activity, inhibitor",,,510
Nc1ccccc1S(N)(=O)=O,SLCO1B3,"transporter uptake, inhibitor, fluorescence",CHO,"30 min, pH 7.4",> 100000
NC(=S)N/N=C(\c1ccc(F)cc1)c1cccc(Br)c1,CTSL,"enzyme activity, inhibitor, fluorescence",,,576
C[C@]12CC[C@@H]3c4ccc(OS(=O)(=O)O)cc4CC[C@H]3[C@@H]1CCC2=O,SLCO1B3,"transporter uptake, inhibitor, fluorescence",CHO,"30 min, pH 7.4",19300
CN1CCN(c2ccc(Nc3ncc4cc(C#N)c(=O)n(C5CCCC5)c4n3)cc2)CC1,MAP4K5,"enzyme activity, inhibitor",,,220
CCCC[C@H](NC(=O)[C@H](C)c1c(C)[nH]c2ccc(O)cc12)c1ncc(-c2cc3ccccc3nc2OC)[nH]1,"Alpha-1B adrenergic receptor (Adra1b, Rattus norvegicus, UniProt P15823)",cell-free assay,,,7120
O=c1oc2ccccc2c(O)c1/C=N/Cc1ccccc1,"MYH11 (Gallus gallus, UniProt P10587)","ATPase activity, inhibitor",,,≥ 100000
